Entries after “also recorded” stand apart in the source; their conditions may differ.
What was measured:
[1] = tested on: DU145 cells; experiment: Apoptosis assay, Annexin V-FITC/Propidium Iodide flow cytometry; format: cell-based; settings: 24 h
Procedure, shortened: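 DU145 cells in six-well plates were treated 24 h at 37 °C with vehicle, test compound (3, 10, 30 μM) or silibinin reference (30 μM). Cells were harvested, washed in ice-cold PBS, stained with an Annexin V-FITC apoptosis kit and analysed by flow cytometry. Data are mean ± SD of three individual experiments.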

[2] = tested on: DU145 cells; experiment: Cell cycle assay, propidium iodide flow cytometry; format: cell-based; settings: DU145, 24 h
Procedure, shortened: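 DU145 cells were treated 24 h after plating with increasing test compound concentrations (3, 10, 30 μM) or silibinin (30 μM), and harvested 24 h later. They were PBS-washed, fixed in ice-cold 70% ethanol for ≥24 h, rewashed in room-temperature PBS and stained with propidium iodide plus RNase-A (30 min, 37 °C). Flow cytometry followed. Data are mean ± SD of three experiments.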

[3] = cited from earlier work

Compound: COc1cc(C2Oc3cc(C4Oc5cc(O)cc(O)c5C(=O)C4OC(=O)CCC(=O)O[C@H]4O[C@@H](CO)C(O)[C@@H](O)[C@@H]4O)ccc3OC2CO)ccc1O (stereo partly drawn) [Compound 15, 5,7-Dihydroxy-2-[3-(4-hydroxy-3-methoxyphenyl)-2-(hydroxymethyl)-2,3-dihydrobenzo[b][1,4]dioxin-6-yl]-4-oxochroman-3-yl [(2R,3S,4R,6S)-3,4,5-trihydroxy-6-(hydroxymethyl)tetrahydro-2H-pyran-2-yl] succinate]
- induction of apoptosis (in words) ([1]; DU145, 3, 10 and 30 μM): induced apoptosis in DU145 cells; also recorded: markedly induced cell apoptosis in a dose-dependent manner
- ability to promote DU145 cell apoptosis relative to silibinin ([1]; DU145, same concentration of 30 μM): approximately 2 times
- effect on cell cycle (in words) [2]: arrested cell cycle at G2/M phase; also recorded: blocked the tumor cells in G2/M -phase progression

Compound: COc1cc(C2Oc3cc([C@H]4Oc5cc(O)cc(O)c5C(=O)[C@@H]4O)ccc3OC2CO)ccc1O (stereo partly shown) [Silibinin]
- Solubility in H2O [3]: less than 0.4 mg/L

Reference: PMC10349574 (Drug Design, Development and Therapy, 2023)
